Laboratory results taken from ChEMBL document CHEMBL4138116, “New bicyclic brominated furanones as potent autoinducer-2 quorum-sensing inhibitors against bacterial biofilm formation” (Eur J Med Chem, 2017).
Blank lines part the entries; values can stand above or below the compound they belong to. Activity calls are given as the source filed them. No cut-off for these calls is given here.

Columns and labels:
Fusobacterium nucleatum [1] = experiment: Inhibition of Fusobacterium nucleatum ATCC 25586 AI-2 assessed as decrease in biofilm formation at 0.02 to 0.2 uM
Fusobacterium nucleatum [2] = experiment: Inhibition of Fusobacterium nucleatum ATCC 25586 AI-2 assessed as decrease in biofilm formation at 0.2 to 2 uM
Fusobacterium nucleatum [3] = experiment: Inhibition of Fusobacterium nucleatum AI-2-mediated biofilm formation of Tannerella forsythia ATCC 43037 assessed as biofilm biomass at 2 uM incubated for 48 hrs under anaerobic condition by confocal laser scanning microscopic method (reference value: 4.05 um'3/um'2)
Fusobacterium nucleatum [4] = experiment: Inhibition of Fusobacterium nucleatum ATCC 25586 planktonic growth at […] incubated for 48 hrs under anaerobic condition by spectrophotometric method; type: organism-based
In short: (§1)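 F. nucleatum, P. gingivalis or T. forsythia were grown planktonically for 48 h at 37 °C under anaerobic conditions with compound at 2 mM. Growth was monitored by absorbance at 600 nm.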

Fusobacterium nucleatum [5] = experiment: Inhibition of Fusobacterium nucleatum AI-2-mediated biofilm formation of Fusobacterium nucleatum ATCC 25586 assessed as biofilm average depth at 2 uM incubated for 48 hrs under anaerobic condition by confocal laser scanning microscopic method (reference value: 5.37 um)
Fusobacterium nucleatum [6] = experiment: Inhibition of Fusobacterium nucleatum AI-2-mediated biofilm formation of Porphyromonas gingivalis ATCC 33277 assessed as biofilm formation at 2 uM incubated for 48 hrs under anaerobic condition by crystal violet staining-based assay (reference value: 100%); design: scale not given: the % may be the effect or the level left
In short: (§2)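 Crystal-violet biofilm assay on glass slips in 24-well plates with 10% (v/v) F. nucleatum AI-2 and compound at 0.002–2 mM. Inocula were F. nucleatum 2 × 10^7, P. gingivalis 2 × 10^8 and T. forsythia 2 × 10^8 bacteria/mL, held 48 h anaerobically (10% H2, 10% CO2, 80% N2). Slips were washed three times with PBS, stained with 1% crystal violet for 10 min, destained with acetone–alcohol (20:80) and read at A595.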

THP-1 [7] = experiment: Cytotoxicity against human THP1 cells assessed as effect on cell viability at 2 uM incubated for 24 hrs by CCK8 assay; type: cell-based; details: thp-1, 24 h
In short: (§3)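 Cells in 96-well plates were exposed to compound for 24 h, with viability read by CCK-8 against a non-treated control. THP-1 (RPMI 1640, 10% FBS) was seeded at 1 × 10^5 cells/well and treated directly. HGFs (DMEM, 10% FBS) at 2 × 10^4 and HOK-16B (keratinocyte basal medium) at 5 × 10^4 cells/well were treated after reaching 85% confluence. Runs were done three times in triplicate.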

Fusobacterium nucleatum [8] = experiment: Inhibition of Fusobacterium nucleatum AI-2-mediated biofilm formation of Tannerella forsythia ATCC 43037 assessed as biofilm average depth at 2 uM incubated for 48 hrs under anaerobic condition by confocal laser scanning microscopic method (reference value: 5.29 um)
Fusobacterium nucleatum [9] = experiment: Inhibition of Fusobacterium nucleatum AI-2-mediated biofilm formation of Tannerella forsythia ATCC 43037 assessed as biofilm formation at 2 uM incubated for 48 hrs under anaerobic condition by crystal violet staining-based assay (reference value: 100%); design: scale not given: the % may be the effect or the level left; in short: as §2
Fusobacterium nucleatum [10] = experiment: Inhibition of Fusobacterium nucleatum AI-2-mediated biofilm formation of Porphyromonas gingivalis ATCC 33277 assessed as biofilm biomass at 2 uM incubated for 48 hrs under anaerobic condition by confocal laser scanning microscopic method (reference value: 3.73 um'3/um'2)
THP-1 [11] = experiment: Effect on host cell immune response in human THP1 cells assessed as upregulation of IL-8 mRNA expression at 2 uM after 24 hrs by RT-PCR method; type: ADME, cell-based; details: thp-1, 24 h
In short: (§4)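 THP-1 cells (1 × 10^6 cells/well) or HGFs (2 × 10^5 cells/well) in 6-well plates were incubated 24 h at 37 °C with or without compound, with LPS as comparator. Total RNA (1 µg) was reverse-transcribed, and IL-6 and IL-8 mRNA were quantified by SYBR Green real-time PCR (40 cycles of 95 °C for 15 s and 60 °C for 1 min). Runs were done three times in triplicate.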

[12] = Cytotoxicity against human gingival fibroblasts assessed as effect on cell viability at 2 uM incubated for 24 hrs by CCK8 assay; in short: as §3
Fusobacterium nucleatum [13] = experiment: Inhibition of Fusobacterium nucleatum AI-2-mediated biofilm formation of Fusobacterium nucleatum ATCC 25586 assessed as biofilm biomass at 2 uM incubated for 48 hrs under anaerobic condition by confocal laser scanning microscopic method (reference value: 2.99 um'3/um'2)
Vibrio harveyi = experiment: Effect on Vibrio harveyi BB170 planktonic growth at 2 incubated for 9 hrs under aerobic condition by spectrophotometric method; design: concentration or dose not given beside the values; details: in vitro
THP-1 [14] = experiment: Effect on host cell immune response in human THP1 cells assessed as upregulation of IL-6 mRNA expression at 2 uM after 24 hrs by RT-PCR method; type: ADME, cell-based; details: thp-1, 24 h; in short: as §4
Porphyromonas gingivalis = experiment: Inhibition of Porphyromonas gingivalis ATCC 33277 planktonic growth at […] incubated for 48 hrs under anaerobic condition by spectrophotometric method; type: organism-based; in short: as §1
Fusobacterium nucleatum [15] = experiment: Inhibition of Fusobacterium nucleatum AI-2-mediated biofilm formation of Porphyromonas gingivalis ATCC 33277 assessed as biofilm average depth at 2 uM incubated for 48 hrs under anaerobic condition by confocal laser scanning microscopic method (reference value: 4.87 um)
[16] = Cytotoxicity against human HOK16B assessed as effect on cell viability at 2 uM incubated for 24 hrs by CCK8 assay; in short: as §3
Tannerella forsythia = experiment: Inhibition of Tannerella forsythia ATCC 43037 planktonic growth at […] incubated for 48 hrs under anaerobic condition by spectrophotometric method; type: organism-based; in short: as §1
Fusobacterium nucleatum [17] = experiment: Inhibition of Fusobacterium nucleatum AI-2-mediated biofilm formation of Fusobacterium nucleatum ATCC 25586 assessed as biofilm formation at 2 uM incubated for 48 hrs under anaerobic condition by crystal violet staining-based assay (reference value: 100%); design: scale not given: the % may be the effect or the level left; in short: as §2
[18] = Effect on host cell immune response in human gingival fibroblasts assessed as upregulation of IL-8 mRNA expression at 2 uM after 24 hrs by RT-PCR method; type: ADME; in short: as §4
[19] = Effect on host cell immune response in human gingival fibroblasts assessed as upregulation of IL-6 mRNA expression at 2 uM after 24 hrs by RT-PCR method; type: ADME; in short: as §4

- inhibition (Fusobacterium nucleatum [1]): inactive
- inhibition (Fusobacterium nucleatum [2]): Active
SMILES: O=C1OC(=C(Br)Br)c2ccccc21

- inhibition (Fusobacterium nucleatum [1]): inactive
SMILES: CCCCOc1ccc2c(c1)C(=C(Br)Br)OC2=O

- inhibition (Fusobacterium nucleatum [1]): inactive
SMILES: CCOc1ccc2c(c1)C(=C(Br)Br)OC2=O

- Activity (Fusobacterium nucleatum [3]): 0.88 um3/um2
- Activity (Fusobacterium nucleatum [5]): 1.72 µm
- Activity (Fusobacterium nucleatum [6]): 29.3%
- Activity (Fusobacterium nucleatum [8]): 2.41 µm
- Activity (Fusobacterium nucleatum [9]): 53.5%
- inhibition (Fusobacterium nucleatum [1]): Active
- Activity (Fusobacterium nucleatum [10]): 0.27 um3/um2
- Activity (Fusobacterium nucleatum [13]): 0.32 um3/um2
- Activity (Fusobacterium nucleatum [15]): 1.97 µm
- Activity (Fusobacterium nucleatum [17]): 33.2%
SMILES: Cc1cccc2c1C(=O)OC2=C(Br)Br
- growth inhibition (GI) (Fusobacterium nucleatum [4]): Non-Toxic
- Activity (THP-1 [7]): Non-Toxic
- Activity (THP-1 [11]): Non-Toxic
- Activity [12]: Non-Toxic
- Activity (Vibrio harveyi): Non-Toxic
- Activity (THP-1 [14]): Non-Toxic
- growth inhibition (GI) (Porphyromonas gingivalis): Non-Toxic
- Activity [16]: Non-Toxic
- growth inhibition (GI) (Tannerella forsythia): Non-Toxic
- Activity [18]: Non-Toxic
- Activity [19]: Non-Toxic

- inhibition (Fusobacterium nucleatum [1]): inactive
SMILES: O=C1OC(=C(Br)Br)C2=C1CCCC2

- inhibition (Fusobacterium nucleatum [1]): inactive
SMILES: CCCOc1ccc2c(c1)C(=C(Br)Br)OC2=O

- inhibition (Fusobacterium nucleatum [1]): inactive
SMILES: O=C1OC(=C(Br)Br)C2CCCCC12 (stereo unspecified)

- Activity (Fusobacterium nucleatum [3]): 0.59 um3/um2
- Activity (Fusobacterium nucleatum [5]): 1.87 µm
- Activity (Fusobacterium nucleatum [6]): 34.7%
- Activity (Fusobacterium nucleatum [8]): 1.94 µm
- Activity (Fusobacterium nucleatum [9]): 33.5%
- inhibition (Fusobacterium nucleatum [1]): Active
- Activity (Fusobacterium nucleatum [10]): 0.29 um3/um2
- Activity (Fusobacterium nucleatum [13]): 0.38 um3/um2
- Activity (Fusobacterium nucleatum [15]): 2.05 µm
- Activity (Fusobacterium nucleatum [17]): 32.1%
SMILES: Cc1ccc2c(c1)C(=C(Br)Br)OC2=O
- growth inhibition (GI) (Fusobacterium nucleatum [4]): Non-Toxic
- Activity (THP-1 [7]): Non-Toxic
- Activity (THP-1 [11]): Non-Toxic
- Activity [12]: Non-Toxic
- Activity (Vibrio harveyi): Non-Toxic
- Activity (THP-1 [14]): Non-Toxic
- growth inhibition (GI) (Porphyromonas gingivalis): Non-Toxic
- Activity [16]: Non-Toxic
- growth inhibition (GI) (Tannerella forsythia): Non-Toxic
- Activity [18]: Non-Toxic
- Activity [19]: Non-Toxic

- Activity (Fusobacterium nucleatum [3]): 0.93 um3/um2
- Activity (Fusobacterium nucleatum [5]): 1.82 µm
- Activity (Fusobacterium nucleatum [6]): 48.4%
- Activity (Fusobacterium nucleatum [8]): 2.27 µm
- Activity (Fusobacterium nucleatum [9]): 57.8%
- inhibition (Fusobacterium nucleatum [1]): Active
- Activity (Fusobacterium nucleatum [10]): 0.31 um3/um2
- inhibition (Fusobacterium nucleatum [2]): Active
- Activity (Fusobacterium nucleatum [13]): 0.39 um3/um2
- Activity (Fusobacterium nucleatum [15]): 2.05 µm
- Activity (Fusobacterium nucleatum [17]): 38.8%
SMILES: O=C1OC(=C(Br)Br)C2CCCC12 (stereo unspecified)
- growth inhibition (GI) (Fusobacterium nucleatum [4]): Non-Toxic
- Activity (THP-1 [7]): Non-Toxic
- Activity (THP-1 [11]): Non-Toxic
- Activity [12]: Non-Toxic
- Activity (Vibrio harveyi): Non-Toxic
- Activity (THP-1 [14]): Non-Toxic
- growth inhibition (GI) (Porphyromonas gingivalis): Non-Toxic
- Activity [16]: Non-Toxic
- growth inhibition (GI) (Tannerella forsythia): Non-Toxic
- Activity [18]: Non-Toxic
- Activity [19]: Non-Toxic

- Activity (Fusobacterium nucleatum [3]): 0.77 um3/um2
- Activity (Fusobacterium nucleatum [5]): 2.02 µm
- Activity (Fusobacterium nucleatum [6]): 39.2%
- Activity (Fusobacterium nucleatum [8]): 2.18 µm
- Activity (Fusobacterium nucleatum [9]): 47.4%
- inhibition (Fusobacterium nucleatum [1]): Active
- Activity (Fusobacterium nucleatum [10]): 0.3 um3/um2
- Activity (Fusobacterium nucleatum [13]): 0.42 um3/um2
- Activity (Fusobacterium nucleatum [15]): 2.05 µm
- Activity (Fusobacterium nucleatum [17]): 55.6%
SMILES: O=C1C=C(Br)/C(=C/Br)O1
- Activity (THP-1 [11]): Toxic
- Activity (Vibrio harveyi): Toxic
- Activity (THP-1 [14]): Toxic
- Activity [18]: Toxic

- inhibition (Fusobacterium nucleatum [1]): inactive
SMILES: CCCOc1cccc2c1C(=O)OC2=C(Br)Br

- inhibition (Fusobacterium nucleatum [1]): inactive
SMILES: CCCCCOc1ccc2c(c1)C(=C(Br)Br)OC2=O

- inhibition (Fusobacterium nucleatum [1]): inactive
SMILES: CCCCOc1cccc2c1C(=O)OC2=C(Br)Br

- inhibition (Fusobacterium nucleatum [1]): inactive
SMILES: O=C1OC(=C(Br)Br)C2=C1CCC2

- inhibition (Fusobacterium nucleatum [1]): inactive
SMILES: CCOc1cccc2c1C(=O)OC2=C(Br)Br

- inhibition (Fusobacterium nucleatum [1]): inactive
SMILES: CCCCCOc1cccc2c1C(=O)OC2=C(Br)Br
